Results reported in ChEMBL document CHEMBL4680093 (J Med Chem, 2016).
Active and inactive are the calls of the source. The rule behind the calls is not given here.

How the values were obtained:
[1] = Metabolic stability in mouse liver microsomes assessed as compound remaining after 30 mins; assay type: ADME, Microsome; conditions: read-out: Stabilty
[2] = In-vivo inhibition of 11beta-HSD1 activity in C57BL/6 mouse liver assessed as reduction in cortisone to-cortisol conversion at 10 mg/kg, po measured after 2 hrs by ELISA; assay type: functional; conditions: C57BL/6, Liver
[3] = In-vivo inhibition of 11beta-HSD1 activity in C57BL/6 mouse epididymal fat assessed as reduction in cortisone to-cortisol conversion at 10 mg/kg, po measured after 2 hrs by ELISA; assay type: functional; conditions: C57BL/6, Epididymal fat pad
Outline: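 Male C57BL/6 mice dosed orally once at 3, 10 or 30 mg/kg in sterile water containing 0.5% methylcellulose and 1% Tween80, then sacrificed at 2 or 6 h. Liver and epididymal fat pads incubated ex vivo in culture medium containing cortisone. Cortisol formed was measured by ELISA and reported as % inhibition versus vehicle.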

Cytochrome P450 1A2 = biological target: T1, Cytochrome P450 1A2 (Homo sapiens, UniProt P05177); assay: Inhibition of CYP1A2 in pooled human liver microsomes using phenacetin as substrate in presence of NADPH incubated for 10 mins by LC-MS/MS analysis
T1 sequence (P05177 whole entry): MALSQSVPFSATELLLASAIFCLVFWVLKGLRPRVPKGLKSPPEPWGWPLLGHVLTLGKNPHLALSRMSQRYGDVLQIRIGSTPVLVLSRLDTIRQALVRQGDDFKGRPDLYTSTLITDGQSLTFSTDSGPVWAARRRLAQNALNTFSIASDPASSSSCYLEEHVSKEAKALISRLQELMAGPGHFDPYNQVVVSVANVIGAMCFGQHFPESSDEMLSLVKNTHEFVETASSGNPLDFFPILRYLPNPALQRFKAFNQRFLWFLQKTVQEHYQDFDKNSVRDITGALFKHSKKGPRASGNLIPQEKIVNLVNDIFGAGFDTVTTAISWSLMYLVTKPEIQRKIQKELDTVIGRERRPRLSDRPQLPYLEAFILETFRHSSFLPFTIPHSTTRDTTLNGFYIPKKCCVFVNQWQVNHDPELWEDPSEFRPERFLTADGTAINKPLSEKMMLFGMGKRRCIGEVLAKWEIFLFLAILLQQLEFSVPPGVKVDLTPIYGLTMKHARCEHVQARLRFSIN

Cytochrome P450 2C9 = Cytochrome P450 2C9 (Homo sapiens, UniProt P11712); assay: Inhibition of CYP2C9 in pooled human liver microsomes using diclofenac as substrate in presence of NADPH incubated for 10 mins by LC-MS/MS analysis
Cytochrome P450 2C9, sequence (P11712 whole entry): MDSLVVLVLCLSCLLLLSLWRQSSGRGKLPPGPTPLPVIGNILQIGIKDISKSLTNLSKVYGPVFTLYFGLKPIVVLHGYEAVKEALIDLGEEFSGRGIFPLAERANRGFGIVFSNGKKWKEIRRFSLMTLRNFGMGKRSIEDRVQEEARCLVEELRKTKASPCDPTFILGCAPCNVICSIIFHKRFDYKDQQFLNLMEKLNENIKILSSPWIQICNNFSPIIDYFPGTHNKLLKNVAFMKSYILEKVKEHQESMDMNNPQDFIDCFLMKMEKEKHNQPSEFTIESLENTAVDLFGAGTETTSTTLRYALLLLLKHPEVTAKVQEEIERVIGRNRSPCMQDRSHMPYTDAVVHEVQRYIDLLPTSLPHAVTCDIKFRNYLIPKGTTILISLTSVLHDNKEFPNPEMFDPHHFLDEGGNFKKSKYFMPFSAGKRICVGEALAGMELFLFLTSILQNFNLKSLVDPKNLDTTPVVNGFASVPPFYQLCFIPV

Cytochrome P450 2C19 = Cytochrome P450 2C19 (Homo sapiens, UniProt P33261); assay: Inhibition of CYP2C19 in pooled human liver microsomes using mephenytoin as substrate in presence of NADPH incubated for 10 mins by LC-MS/MS analysis
Cytochrome P450 2C19, sequence (P33261 whole entry): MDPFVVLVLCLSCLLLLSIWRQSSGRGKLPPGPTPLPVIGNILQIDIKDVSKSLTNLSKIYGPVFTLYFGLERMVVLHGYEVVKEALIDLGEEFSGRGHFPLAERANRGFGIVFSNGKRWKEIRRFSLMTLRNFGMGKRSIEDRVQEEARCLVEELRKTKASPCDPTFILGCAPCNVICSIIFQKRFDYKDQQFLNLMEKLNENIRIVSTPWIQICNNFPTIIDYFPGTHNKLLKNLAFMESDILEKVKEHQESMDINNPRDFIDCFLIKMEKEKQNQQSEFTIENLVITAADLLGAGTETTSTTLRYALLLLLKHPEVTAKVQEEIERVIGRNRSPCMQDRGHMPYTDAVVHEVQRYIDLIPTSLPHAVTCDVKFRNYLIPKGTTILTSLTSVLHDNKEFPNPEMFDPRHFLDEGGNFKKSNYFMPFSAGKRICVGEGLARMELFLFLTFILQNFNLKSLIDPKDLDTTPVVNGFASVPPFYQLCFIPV

Cytochrome P450 2D6 = Cytochrome P450 2D6 (Homo sapiens, UniProt P10635); assay: Inhibition of CYP2D6 in pooled human liver microsomes using dextromethorphan as substrate in presence of NADPH incubated for 10 mins by LC-MS/MS analysis
Cytochrome P450 2D6, sequence (P10635 whole entry): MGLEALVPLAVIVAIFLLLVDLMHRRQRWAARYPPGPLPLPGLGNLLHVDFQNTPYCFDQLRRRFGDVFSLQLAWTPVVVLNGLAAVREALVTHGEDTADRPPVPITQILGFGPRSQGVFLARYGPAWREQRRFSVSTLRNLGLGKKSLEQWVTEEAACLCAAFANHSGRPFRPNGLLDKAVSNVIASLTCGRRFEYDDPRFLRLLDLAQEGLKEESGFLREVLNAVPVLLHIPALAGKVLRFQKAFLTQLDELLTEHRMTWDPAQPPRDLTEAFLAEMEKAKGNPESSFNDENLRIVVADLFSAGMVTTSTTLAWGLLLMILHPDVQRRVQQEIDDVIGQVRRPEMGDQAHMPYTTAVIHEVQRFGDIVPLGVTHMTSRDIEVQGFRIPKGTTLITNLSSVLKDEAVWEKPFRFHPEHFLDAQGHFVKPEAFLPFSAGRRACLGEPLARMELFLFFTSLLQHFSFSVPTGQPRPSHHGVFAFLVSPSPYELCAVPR

Cytochrome P450 3A4 = Cytochrome P450 3A4 (Homo sapiens, UniProt P08684); assay: Inhibition of CYP3A4 in pooled human liver microsomes using midazolam as substrate in presence of NADPH incubated for 10 mins by LC-MS/MS analysis
Cytochrome P450 3A4, sequence (P08684 whole entry): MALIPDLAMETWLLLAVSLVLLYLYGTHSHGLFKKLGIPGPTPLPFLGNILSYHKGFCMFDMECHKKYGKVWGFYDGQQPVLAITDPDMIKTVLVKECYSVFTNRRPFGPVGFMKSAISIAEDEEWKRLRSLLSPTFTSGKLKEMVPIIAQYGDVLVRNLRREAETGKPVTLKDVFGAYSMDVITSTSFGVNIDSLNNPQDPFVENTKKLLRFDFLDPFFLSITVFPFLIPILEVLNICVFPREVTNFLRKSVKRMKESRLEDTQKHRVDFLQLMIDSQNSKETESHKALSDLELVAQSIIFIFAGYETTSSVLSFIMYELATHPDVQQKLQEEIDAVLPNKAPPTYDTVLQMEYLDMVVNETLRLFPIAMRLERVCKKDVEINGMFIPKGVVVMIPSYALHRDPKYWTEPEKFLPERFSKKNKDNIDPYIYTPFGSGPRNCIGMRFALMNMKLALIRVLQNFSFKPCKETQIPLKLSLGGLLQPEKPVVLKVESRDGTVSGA

[4] = Reduction in HbA1c in patient with type 2 diabetes exhibiting inadequate glycemic control with metformin alone dosed for 12 weeks during phase 2 trial; assay type: functional, Homo sapiens; design: scale not given: the % may be the effect or the level left
[5] = Reduction in fasting plasma glucose in patient with type 2 diabetes exhibiting inadequate glycemic control with metformin alone dosed for 12 weeks during phase 2 trial; assay type: functional, Homo sapiens
[6] = Reduction in HOMA-IR in patient with type 2 diabetes exhibiting inadequate glycemic control with metformin alone dosed for 12 weeks during phase 2 trial; assay type: functional, Homo sapiens; design: scale not given: the % may be the effect or the level left
[7] = Reduction in HbA1c level in C57BL/6-Lep^ob (ob/ob) mouse at 300 mg/kg, po dosed once daily for 25 days relative to control; assay type: functional; design: scale not given: the % may be the effect or the level left; conditions: time 25 day
Outline: (§1)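 Eight-week-old male ob/ob mice were dosed orally once daily for 25 days with vehicle (sterile water, 0.5% methylcellulose, 1% Tween80), test compound 20 mg/kg, metformin 300 mg/kg, or the combination. Baseline postprandial glucose and HbA1c were checked from tail-vein blood. Changes in HbA1c and non-fasting blood glucose were expressed relative to the vehicle group.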

Mus musculus [8] = assay: Reduction in nonfasting blood glucose level in C57BL/6-Lep^ob (ob/ob) mouse at 300 mg/kg, po dosed once daily for 25 days relative to control; assay type: functional, organism-based; conditions: time 25.0 day; outline: as §1
Mus musculus [9] = assay: Improvement in lipid profile in C57BL/6-Lep^ob (ob/ob) mouse assessed as LDL cholesterol level at 300 mg/kg, po dosed once daily for 25 days (reference value: 30.3 +/- 0.8 mg/dl); assay type: functional; conditions: time 25 day
Mus musculus [10] = assay: Improvement in lipid profile in C57BL/6-Lep^ob (ob/ob) mouse assessed as total cholesterol level at 300 mg/kg, po dosed once daily for 25 days (reference value: 286.6 +/- 6.3 mg/dl); assay type: functional; conditions: time 25 day
Mus musculus [11] = assay: Improvement in lipid profile in C57BL/6-Lep^ob (ob/ob) mouse assessed as triglyceride level at 300 mg/kg, po dosed once daily for 25 days (reference value: 90.9 +/- 5.5 mg/dl); assay type: functional; conditions: time 25 day
[12] = biological target: T2, Nuclear receptor subfamily 1 group I member 2 (Homo sapiens, UniProt O75469); assay: Activation of PXR (unknown origin) at 10 uM relative to rifampicin; assay type: ADME
T2 sequence (O75469 whole entry): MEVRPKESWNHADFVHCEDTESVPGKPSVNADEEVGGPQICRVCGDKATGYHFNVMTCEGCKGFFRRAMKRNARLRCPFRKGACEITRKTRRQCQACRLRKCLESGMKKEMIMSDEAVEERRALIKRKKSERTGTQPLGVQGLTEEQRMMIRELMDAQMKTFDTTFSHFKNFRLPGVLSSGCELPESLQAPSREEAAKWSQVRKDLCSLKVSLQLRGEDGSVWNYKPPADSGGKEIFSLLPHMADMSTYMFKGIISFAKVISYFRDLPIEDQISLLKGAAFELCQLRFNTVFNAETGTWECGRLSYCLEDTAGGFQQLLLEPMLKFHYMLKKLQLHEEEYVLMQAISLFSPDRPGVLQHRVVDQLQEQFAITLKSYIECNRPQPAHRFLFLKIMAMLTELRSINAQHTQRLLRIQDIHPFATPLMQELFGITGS

[13] = biological target: 11-beta-hydroxysteroid dehydrogenase 1 (Homo sapiens, UniProt P28845); assay: Inhibition of human 11beta-HSD1 expressed in HEK293 cells using cortisone by ELISA
11-beta-hydroxysteroid dehydrogenase 1, sequence (P28845 whole entry): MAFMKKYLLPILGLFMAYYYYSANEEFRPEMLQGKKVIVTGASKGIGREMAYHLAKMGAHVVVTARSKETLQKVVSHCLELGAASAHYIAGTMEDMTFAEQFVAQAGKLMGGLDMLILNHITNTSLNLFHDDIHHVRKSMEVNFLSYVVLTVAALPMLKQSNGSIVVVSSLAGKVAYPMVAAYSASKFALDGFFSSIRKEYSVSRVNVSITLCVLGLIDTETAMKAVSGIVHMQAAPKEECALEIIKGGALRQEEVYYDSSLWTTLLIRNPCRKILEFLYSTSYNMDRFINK

Row | Structure (SMILES) | remaining at 0.5 h [1] [%] | inhibition in vivo at 10 mg/kg [2] [%] | inhibition in vivo at 10 mg/kg [3] [%] | also measured
1 | CNC(=O)c1ccc(N2CCN(c3cccc(C(=O)NC4C5CC6CC4CC(O)(C6)C5)n3)[C@H](C)C2)cn1 (stereo partly specified) | 66 | 52 | 85 | IC50 (Cytochrome P450 1A2): > 10 µM; IC50 (Cytochrome P450 2C9): > 10 µM; IC50 (Cytochrome P450 2C19): 0.7 µM; IC50 (Cytochrome P450 2D6): > 10 µM; IC50 (Cytochrome P450 3A4): > 10 µM
2 | C[C@@H]1CN(c2cc(F)c(S(C)(=O)=O)cc2F)CCN1c1nccc(C(=O)NC2C3CC4CC2CC(O)(C4)C3)n1 (stereo partly specified) | 92 | 80 | 85 | 
3 | C[C@@H]1CN(c2c(F)cc(S(C)(=O)=O)cc2F)CCN1c1nccc(C(=O)NC2C3CC4CC2CC(O)(C4)C3)n1 (stereo partly specified) | 95 |  |  | 
4 | C[C@@H]1CN(c2ccc(C(=O)O)cc2)CCN1c1cccc(C(=O)NC2C3CC4CC2CC(O)(C4)C3)n1 (stereo partly specified) | 71 |  |  | 
5 | C[C@@H]1CN(c2ccc(C(C)(C)O)cc2F)CCN1c1nccc(C(=O)NC2C3CC4CC2CC(O)(C4)C3)n1 (stereo partly specified) | 98 | 43 | 74 | 
6 | C[C@@H]1CN(c2ccc(S(C)(=O)=O)cc2)CCN1c1nccc(C(=O)NC2C3CC4CC2CC(O)(C4)C3)n1 (stereo partly specified) | 92 | 48 | 81 | IC50 (Cytochrome P450 1A2): > 10 µM; IC50 (Cytochrome P450 2C9): > 10 µM; IC50 (Cytochrome P450 2C19): > 10 µM; IC50 (Cytochrome P450 2D6): > 10 µM; IC50 (Cytochrome P450 3A4): > 10 µM
7 | C[C@@H]1CN(c2ccc(S(N)(=O)=O)cc2)CCN1c1cccc(C(=O)NC2C3CC4CC2CC(O)(C4)C3)n1 (stereo partly specified) | 65 | 0 | 11 | 
8 | Cc1cc(S(C)(=O)=O)ccc1N1CCN(c2nccc(C(=O)NC3C4CC5CC3CC(O)(C5)C4)n2)[C@H](C)C1 (stereo partly specified) | 90 | 64 | 77 | 
9 | C[C@@H]1CN(c2ccc(C(F)(F)F)cc2)CCN1c1nccc(C(=O)NC2C3CC4CC2CC(O)(C4)C3)n1 (stereo partly specified) | 90 |  |  | 
10 | O=C(NC1CCCCC1)[C@H]1CCCN(S(=O)(=O)c2cccc(Cl)c2)C1 |  |  |  | Activity [4]: 0.6%; Activity [5]: 24 mg/dL; Activity [6]: 24%
11 | C[C@@H]1CN(c2ccc(C(N)=O)nc2)CCN1c1cccc(C(=O)NC2C3CC4CC2CC(O)(C4)C3)n1 (stereo partly specified) | 23 |  |  | 
12 | C[C@@H]1CN(c2ccc(C(C)(C)O)nc2)CCN1c1cccc(C(=O)NC2C3CC4CC2CC(O)(C4)C3)n1 (stereo partly specified) | 76 | 63 | 87 | 
13 | CNC(=O)c1ccc(N2CCN(c3cccc(C(=O)NC4C5CC6CC4CC(O)(C6)C5)n3)[C@H](C)C2)cc1 (stereo partly specified) | 61 | 0 | 34 | 
14 | CNS(=O)(=O)c1ccc(N2CCN(c3cccc(C(=O)NC4C5CC6CC4CC(O)(C6)C5)n3)[C@H](C)C2)cc1 (stereo partly specified) | 83 | 12 | 33 | 
15 | C[C@@H]1CN(c2ccc(C#N)cc2)CCN1c1nccc(C(=O)NC2C3CC4CC2CC(O)(C4)C3)n1 (stereo partly specified) | 86 | 6 | 12 | 
16 | CN(C)C(=N)NC(=N)N [METFORMIN] |  |  |  | Activity [7]: 0.7%; Activity (Mus musculus [8]): inactive; Activity (Mus musculus [9]): 23.9 mg/dL; Activity (Mus musculus [10]): 252.6 mg/dL; Activity (Mus musculus [11]): 99.9 mg/dL
17 | C[C@@H]1CN(c2ccc(S(C)(=O)=O)cc2Cl)CCN1c1nccc(C(=O)NC2C3CC4CC2CC(O)(C4)C3)n1 (stereo partly specified) | 96 | 77 | 82 | 
18 | C[C@@H]1CN(c2ccc(Cl)cc2)CCN1c1nccc(C(=O)NC2C3CC4CC2CC(O)(C4)C3)n1 (stereo partly specified) | 78 |  |  | 
19 | CCS(=O)(=O)c1ccc(N2CCN(c3nccc(C(=O)NC4C5CC6CC4CC(O)(C6)C5)n3)[C@H](C)C2)c(F)c1 (stereo partly specified) | 91 | 79 | 82 | 
20 | C[C@@H]1CN(c2ccc(F)cc2)CCN1c1nccc(C(=O)NC2C3CC4CC2CC(O)(C4)C3)n1 (stereo partly specified) | 82 |  |  | 
21 | C[C@@H]1CN(c2ccc(S(C)(=O)=O)cc2)CCN1c1cccc(C(=O)NC2C3CC4CC2CC(O)(C4)C3)n1 (stereo partly specified) | 97 | 70 | 86 | IC50 (Cytochrome P450 1A2): > 10 µM; IC50 (Cytochrome P450 2C9): > 10 µM; IC50 (Cytochrome P450 2C19): 3.7 µM; IC50 (Cytochrome P450 2D6): > 10 µM; IC50 (Cytochrome P450 3A4): 0.97 µM; Activity [12]: 32.7%; IC50 [13]: 0.0031 µM
22 | C[C@@H]1CN(c2ccc(C(C)(C)O)cc2)CCN1c1nccc(C(=O)NC2C3CC4CC2CC(O)(C4)C3)n1 (stereo partly specified) | 99 | 32 | 46 | 
23 | C[C@@H]1CN(c2ccc(C(N)=O)cc2)CCN1c1cccc(C(=O)NC2C3CC4CC2CC(O)(C4)C3)n1 (stereo partly specified) | 57 | 0 | 26 | 
